Measured values reported in ChEMBL document CHEMBL1157688, “Novel tumor-targeted RGD peptide-camptothecin conjugates: synthesis and biological evaluation” (Bioorg Med Chem, 2010).

Assays:
Integrin alpha-V/beta-3 [1] = target: T1, Integrin alpha-V/beta-3 (Homo sapiens, UniProt P05106+P06756); assay: Displacement of [125I]echistatin from integrin alphaVbeta3 receptor after 3 hrs by gamma counting; format: protein-complex assay
Target sequence in this assay (P05106 27-788 limits assumed): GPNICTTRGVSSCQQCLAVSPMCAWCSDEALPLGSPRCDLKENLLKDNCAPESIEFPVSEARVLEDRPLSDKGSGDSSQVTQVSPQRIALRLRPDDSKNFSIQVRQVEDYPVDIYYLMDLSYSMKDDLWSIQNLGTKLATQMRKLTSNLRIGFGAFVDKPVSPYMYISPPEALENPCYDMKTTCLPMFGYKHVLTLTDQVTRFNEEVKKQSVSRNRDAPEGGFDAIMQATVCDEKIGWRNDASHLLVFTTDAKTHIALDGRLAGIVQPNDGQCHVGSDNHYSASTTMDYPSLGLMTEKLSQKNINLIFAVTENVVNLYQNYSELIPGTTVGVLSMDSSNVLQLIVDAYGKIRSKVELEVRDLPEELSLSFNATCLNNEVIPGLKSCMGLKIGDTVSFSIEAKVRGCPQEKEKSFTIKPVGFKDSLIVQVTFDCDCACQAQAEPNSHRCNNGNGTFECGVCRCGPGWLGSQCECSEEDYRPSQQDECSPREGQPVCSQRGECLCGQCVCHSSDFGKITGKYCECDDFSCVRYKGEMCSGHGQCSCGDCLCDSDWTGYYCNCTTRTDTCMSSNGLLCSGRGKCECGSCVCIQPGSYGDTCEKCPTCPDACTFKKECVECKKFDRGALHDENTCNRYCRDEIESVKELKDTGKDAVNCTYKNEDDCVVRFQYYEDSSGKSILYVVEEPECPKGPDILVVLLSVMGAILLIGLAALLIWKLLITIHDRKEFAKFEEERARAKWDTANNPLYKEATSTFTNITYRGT
Target sequence in this assay (P06756 31-889 limits assumed): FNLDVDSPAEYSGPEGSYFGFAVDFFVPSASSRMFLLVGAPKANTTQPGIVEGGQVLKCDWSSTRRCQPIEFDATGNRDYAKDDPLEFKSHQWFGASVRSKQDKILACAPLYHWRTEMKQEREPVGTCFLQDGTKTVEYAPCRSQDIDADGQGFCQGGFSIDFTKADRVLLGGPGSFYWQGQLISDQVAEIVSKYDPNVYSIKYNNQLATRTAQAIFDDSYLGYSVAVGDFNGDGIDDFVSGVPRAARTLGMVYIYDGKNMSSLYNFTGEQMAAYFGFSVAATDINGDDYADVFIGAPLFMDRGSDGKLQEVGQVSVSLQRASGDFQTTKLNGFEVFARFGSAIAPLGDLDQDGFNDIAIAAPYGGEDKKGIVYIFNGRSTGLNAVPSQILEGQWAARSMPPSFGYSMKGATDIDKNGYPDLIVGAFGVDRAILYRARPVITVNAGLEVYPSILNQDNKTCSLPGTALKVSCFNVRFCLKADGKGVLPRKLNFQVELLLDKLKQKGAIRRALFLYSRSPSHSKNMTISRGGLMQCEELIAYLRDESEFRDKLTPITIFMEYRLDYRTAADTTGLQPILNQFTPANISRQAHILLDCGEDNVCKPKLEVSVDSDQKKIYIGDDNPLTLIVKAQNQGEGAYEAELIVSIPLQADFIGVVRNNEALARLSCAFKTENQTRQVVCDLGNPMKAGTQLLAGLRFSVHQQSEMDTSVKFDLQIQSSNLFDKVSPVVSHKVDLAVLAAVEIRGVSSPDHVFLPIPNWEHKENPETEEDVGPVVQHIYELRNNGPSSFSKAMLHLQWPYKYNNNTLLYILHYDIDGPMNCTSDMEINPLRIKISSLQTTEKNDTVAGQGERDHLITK
Target sequence in this assay (P06756 891-1048 limits assumed): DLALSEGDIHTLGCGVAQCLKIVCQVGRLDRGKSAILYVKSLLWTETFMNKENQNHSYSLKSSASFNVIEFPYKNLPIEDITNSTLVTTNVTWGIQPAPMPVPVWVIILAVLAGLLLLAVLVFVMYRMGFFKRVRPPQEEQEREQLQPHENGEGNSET

Integrin alpha-V/beta-5 [2] = target: T2, Integrin alpha-V/beta-5 (Homo sapiens, UniProt P06756+P18084); assay: Displacement of [125I]echistatin from integrin alphaVbeta5 receptor after 3 hrs by gamma counting; format: protein-complex assay
Target sequence in this assay (P06756 31-889 limits assumed): as the sequence (P06756 31-889 limits assumed) above
Target sequence in this assay (P06756 891-1048 limits assumed): as the sequence (P06756 891-1048 limits assumed) above
Target sequence in this assay (P18084 24-799 limits assumed): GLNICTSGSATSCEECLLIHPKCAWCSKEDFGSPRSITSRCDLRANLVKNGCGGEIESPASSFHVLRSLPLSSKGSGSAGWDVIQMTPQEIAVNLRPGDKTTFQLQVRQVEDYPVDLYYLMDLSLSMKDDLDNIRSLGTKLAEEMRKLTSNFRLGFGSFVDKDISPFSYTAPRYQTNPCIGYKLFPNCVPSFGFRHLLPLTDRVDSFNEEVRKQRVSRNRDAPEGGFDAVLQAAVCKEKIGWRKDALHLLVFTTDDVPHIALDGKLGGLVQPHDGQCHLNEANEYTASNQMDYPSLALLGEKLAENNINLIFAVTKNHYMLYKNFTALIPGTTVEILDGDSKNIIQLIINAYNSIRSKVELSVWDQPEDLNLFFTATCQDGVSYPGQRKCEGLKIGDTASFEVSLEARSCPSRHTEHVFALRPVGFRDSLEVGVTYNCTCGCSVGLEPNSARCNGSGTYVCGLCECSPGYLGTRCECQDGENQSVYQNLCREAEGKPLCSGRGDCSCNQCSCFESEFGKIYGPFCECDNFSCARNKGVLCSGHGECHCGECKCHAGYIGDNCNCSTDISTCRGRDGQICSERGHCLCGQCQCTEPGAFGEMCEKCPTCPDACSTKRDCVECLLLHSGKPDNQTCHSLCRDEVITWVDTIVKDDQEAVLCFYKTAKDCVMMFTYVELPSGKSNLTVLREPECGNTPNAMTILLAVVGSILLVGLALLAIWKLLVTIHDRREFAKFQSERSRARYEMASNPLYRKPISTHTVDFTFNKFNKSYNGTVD

Integrin alpha-V/beta-5 [3] = target: T2, Integrin alpha-V/beta-5; assay: Inhibition of integrin alphaVbeta5 receptor-mediated adhesion of human A2780 cells to vitronectin after 1 hr by toluidine blue staining; format: cell-based
Method in brief: (§1)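 Wells were coated 2 h at room temperature with human vitronectin and blocked 1 h with 1% BSA. Tumor cells in serum-free medium with 1% BSA were plated with compounds at 0.1 to 100 and incubated 1 h. Cells were washed with PBS, fixed 10 min in 4% paraformaldehyde and stained 10 min with 1% toluidine blue.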
Target sequence in this assay (P06756 31-889 limits assumed): as the sequence (P06756 31-889 limits assumed) above
Target sequence in this assay (P06756 891-1048 limits assumed): as the sequence (P06756 891-1048 limits assumed) above
Target sequence in this assay (P18084 24-799 limits assumed): as the sequence (P18084 24-799 limits assumed) above

Integrin alpha-V/beta-5 [4] = target: T2, Integrin alpha-V/beta-5; assay: Inhibition of integrin alphaVbeta5 receptor-mediated adhesion of human A498 cells to vitronectin after 1 hr by toluidine blue staining; format: cell-based; method in brief: as §1
Target sequence in this assay (P06756 31-889 limits assumed): as the sequence (P06756 31-889 limits assumed) above
Target sequence in this assay (P06756 891-1048 limits assumed): as the sequence (P06756 891-1048 limits assumed) above
Target sequence in this assay (P18084 24-799 limits assumed): as the sequence (P18084 24-799 limits assumed) above

Integrin alpha-V/beta-3 [5] = target: T1, Integrin alpha-V/beta-3; assay: Inhibition of integrin alphaVbeta3 receptor-mediated adhesion of human A498 cells to vitronectin after 1 hr by toluidine blue staining; format: cell-based; method in brief: as §1
Target sequence in this assay (P05106 27-788 limits assumed): as the sequence (P05106 27-788 limits assumed) above
Target sequence in this assay (P06756 31-889 limits assumed): as the sequence (P06756 31-889 limits assumed) above
Target sequence in this assay (P06756 891-1048 limits assumed): as the sequence (P06756 891-1048 limits assumed) above

Integrin alpha-V/beta-5 [6] = target: T2, Integrin alpha-V/beta-5; assay: Binding affinity to integrin alphaVbeta5 receptor in human A498 cells; format: cell-based
Integrin alpha-V/beta-3 [7] = target: T1, Integrin alpha-V/beta-3; assay: Binding affinity to integrin alphaVbeta3 receptor in human A498 cells; format: cell-based
Integrin alpha-V/beta-5 [8] = target: T2, Integrin alpha-V/beta-5; assay: Binding affinity to integrin alphaVbeta5 receptor in human A2780 cells; format: cell-based
Integrin alpha-V [9] = target: T3, Integrin alpha-V (Homo sapiens, UniProt P06756); assay: Binding affinity to integrin alphaV receptor in human PC3 cells; format: cell-based; details: PC-3
T3 sequence (P06756 31-889 limits assumed): as the sequence (P06756 31-889 limits assumed) above
T3 sequence (P06756 891-1048 limits assumed): as the sequence (P06756 891-1048 limits assumed) above
Method in brief: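 Tumor cells in serum-free medium with 1% BSA were plated for 1 h on wells precoated with 5 µg/ml human vitronectin and blocked with 1% BSA. Compounds were tested at 0.1–100 µM. Adherent cells were fixed with 4% paraformaldehyde, stained with 1% toluidine blue, solubilized in 1% SDS and read by absorbance. IC50 ± SD from curve fitting.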

PC-3 = assay: Cytotoxicity against human PC3 cells after 72 hrs by sulforhodamine B assay; format: functional, cell-based; details: PC-3, 72 h
Method in brief: (§2)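 Tumor cells were seeded in 96-well plates and exposed the next day to a range of drug concentrations for 72 h. Surviving cells were quantified by sulforhodamine B staining, and IC50 ± SD was derived by curve fitting.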

A498 [10] = assay: Cytotoxicity against human A498 cells after 72 hrs by sulforhodamine B assay; format: functional, cell-based; details: A498, 72 h; method in brief: as §2
A2780 [11] = assay: Cytotoxicity against human A2780 cells after 72 hrs by sulforhodamine B assay; format: functional, cell-based; details: A2780, 72 h; method in brief: as §2
A498 [12] = assay: Cellular uptake in human A498 cells at IC50 after 48 hrs by HPLC-FL analysis; format: ADME, cell-based; details: a498, 48 h
Method in brief: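 A-498 cells (6.2×10^5 per dish) were treated 24 h after seeding and sampled at 5, 24, 48 and 72 h. Cells were PBS-washed, scraped and pelleted, then lysed by five freeze-thaw cycles. Lysates were extracted with methanol/acetonitrile (1:1) and analyzed by isocratic HPLC with fluorescence detection. Lysate protein was measured by Bradford assay.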

Mus musculus [13] = assay: AUC (0 to infinity) in nude mouse xenografted with human A2780 cells at 48 mg/kg, ip administered as single dose every fourth day for four times; format: ADME, organism-based; parameters: time infinity, dose 48 mg/kg, route intraperitoneal; details: in vivo
Mus musculus [14] = assay: AUC (0 to infinity) in nude mouse xenografted with human A2780 cells at 48 mg/kg, sc QD for 5 days; format: ADME, organism-based; parameters: time infinity, dose 48 mg/kg, route subcutaneous; details: in vivo, 120 h
[15] = Chemical stability assessed as half life at 100 uM at pH 7.4 by HPLC analysis; format: physicochemical; details: buffer
Method in brief: (§3)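 Compounds were dissolved in DMSO and diluted to 100 (final, 1% DMSO) in phosphate buffer for pH 7.4 or acetate buffer for pH 5.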

[16] = Chemical stability assessed as half life at 100 uM at pH 5 by HPLC analysis; format: physicochemical; details: buffer; method in brief: as §3
A2780 [17] = assay: Antitumor activity against human A2780 cells xenografted in nude mouse assessed as tumor volume inhibition at 48 mg/kg, ip administered as single dose every fourth day for four times measured after 16 days of tumor implantation relative to control; format: functional; details: 384 h, route intraperitoneal
Method in brief: (§4)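 Nude mice bearing A2780 human ovarian carcinoma xenografts were dosed from day 2 after tumor injection, either ip every fourth day ×4 or sc daily ×5, at 10 mL/kg. Tumor volume was calculated from the shortest and longest diameters on day 16 or 17. TVI% is relative to vehicle-treated controls (mean ± SE, Mann–Whitney). Body weight was monitored for toxicity.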

A2780 [18] = assay: Antitumor activity against human A2780 cells xenografted in nude mouse assessed as tumor volume inhibition at 48 mg/kg, sc QD for 5 days measured after 17 days of tumor implantation relative to control; format: functional; details: route subcutaneous; method in brief: as §4
Mus musculus [19] = assay: Metabolic stability in nude mouse xenografted with human A2780 cells assessed as release of free namitecan in blood at 48 mg/kg, ip administered as single dose every fourth day for four times; format: ADME, organism-based; parameters: dose 48 mg/kg, route intraperitoneal; details: in vivo
Mus musculus [20] = assay: Metabolic stability in nude mouse xenografted with human A2780 cells assessed as release of free namitecan in blood at 48 mg/kg, sc QD for 5 days; format: ADME, organism-based; parameters: dose 48 mg/kg, route subcutaneous; details: in vivo, 120 h
Integrin alpha-V [21] = target: T3, Integrin alpha-V; assay: Inhibition of integrin alphaV receptor-mediated adhesion of human PC3 cells to vitronectin after 1 hr by toluidine blue staining; format: cell-based; details: pc-3; method in brief: as §1
A498 [22] = assay: Cellular uptake in human A498 cells at 0.064 uM after 5 hrs by HPLC-FL analysis; format: ADME, cell-based; details: a498, 5 h
Method in brief: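 A-498 cells (6.2 × 10⁵) were seeded in dishes and dosed 24 h later, then sampled at 5, 24, 48 and 72 h. Cells were PBS-washed, scraped, pelleted, lysed by five freeze–thaw cycles, and extracted with methanol/acetonitrile (1:1). Culture medium was extracted the same way. Analysis was by isocratic HPLC-FL (30% CH₃CN / 70% 0.1 M AcOH with 0.1% TEA, pH about 3.5), and lysate protein was measured by Bradford assay.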

A2780 [23] = assay: Antitumor activity against human A2780 cells xenografted in nude mouse assessed as tumor volume inhibition at 16.3 mg/kg, sc QD for 5 days; format: functional, organism-based; parameters: dose 16.3 mg/kg; method in brief: as §4
A2780 [24] = assay: Antitumor activity against human A2780 cells xenografted in nude mouse assessed as tumor volume inhibition at 0.42 mg/kg, sc QD for 5 days measured after 17 days of tumor implantation relative to control; format: functional; details: route subcutaneous; method in brief: as §4
Mus musculus [25] = assay: AUC (0 to infinity) in nude mouse xenografted with human A2780 cells at 0.42 mg/kg, sc QD for 5 days; format: ADME, organism-based; parameters: time infinity, dose 0.42 mg/kg, route subcutaneous; details: in vivo, 120 h

| Compound | IC50 (Integrin alpha-V/beta-3 [1]; read-out: IC50) [µM] | IC50 (Integrin alpha-V/beta-5 [2]) [µM] | IC50 (Integrin alpha-V/beta-5 [3]) [µM] | IC50 (Integrin alpha-V/beta-5 [4]) [µM] | IC50 (Integrin alpha-V/beta-3 [5]) [µM] | IC50 (PC-3) [µM] | IC50 (A498 [10]) [µM] | IC50 (A2780 [11]) [µM] | other results |
| --- | --- | --- | --- | --- | --- | --- | --- | --- | --- |
| N=C(N)NCCC[C@@H]1NC(=O)[C@H](c2ccc(CNC(=O)CCC(=O)O)cc2)NC(=O)[C@@H](Cc2ccccc2)NC(=O)[C@H](CC(=O)O)NC(=O)CNC1=O | 0.0376 | 0.0051 | 9.5 | 34 | 34 | > 1000 | > 1000 | > 1000 | Activity (Integrin alpha-V/beta-5 [6]): Dose-dependent effect; Activity (Integrin alpha-V/beta-3 [7]): Dose-dependent effect; Activity (Integrin alpha-V/beta-5 [8]): Dose-dependent effect; Activity (Integrin alpha-V [9]): Dose-dependent effect |
| N=C(N)NCCC[C@@H]1NC(=O)[C@H](c2ccc(CNC(=O)COCCOCCOCC(=O)O)cc2)NC(=O)[C@@H](Cc2ccccc2)NC(=O)[C@H](CC(=O)O)NC(=O)CNC1=O | 0.004 | 0.00035 | 12.3 | 10.7 | 10.7 | > 1000 | > 1000 | > 1000 | Activity (Integrin alpha-V/beta-5 [6]): Dose-dependent effect; Activity (Integrin alpha-V/beta-3 [7]): Dose-dependent effect; Activity (Integrin alpha-V/beta-5 [8]): Dose-dependent effect; Activity (Integrin alpha-V [9]): Dose-dependent effect |
| CC[C@@]1(O)C(=O)OCc2c1cc1n(c2=O)Cc2c-1nc1ccccc1c2C=O | – | – | – | – | – | 0.13 | – | 0.003 | – |
| CC[C@@]1(O)C(=O)OCc2c1cc1n(c2=O)Cc2c-1nc1ccccc1c2/C=N\OCCNC(=O)CCC[C@@H]1NC(=O)[C@@H](Cc2ccccc2)NC(=O)[C@H](CC(=O)O)NC(=O)CNC(=O)[C@H](CCCNC(=N)N)NC1=O | – | – | 3.1 | 3.7 | 3.7 | 15 | 3.2 | 0.4 | Drug uptake (A498 [12]): Active; AUC (Mus musculus [13]): 82 µg/h/mL; AUC (Mus musculus [14]): 82 µg/h/mL |
| CC[C@@]1(O)C(=O)OCc2c1cc1n(c2=O)Cc2c-1nc1ccccc1c2/C=N/OCCNC(=O)CCC(=O)NCc1ccc(C[C@@H]2NC(=O)[C@@H](Cc3ccccc3)NC(=O)[C@H](CC(=O)O)NC(=O)CNC(=O)[C@H](CCCNC(=N)N)NC2=O)cc1 | 0.00727 | 0.00839 | – | 5.4 | 5.4 | 4.7 | 4.3 | 0.16 | – |
| CC[C@@]1(O)C(=O)OCc2c1cc1n(c2=O)Cc2c-1nc1ccccc1c2CC/C=N/NC(=O)COCCOCCOCC(=O)NCc1ccc(C[C@@H]2NC(=O)[C@@H](Cc3ccccc3)NC(=O)[C@H](CC(=O)O)NC(=O)CNC(=O)[C@H](CCCNC(=N)N)NC2=O)cc1 | 0.00601 | 0.0229 | 12.9 | – | – | 0.42 | – | 0.017 | half-life at 100 µM [15]: 5.8 h; half-life at 100 µM [16]: < 0.0333 h |
| N=C(N)NCCC[C@@H]1NC(=O)[C@H](c2ccc(CNC(=O)COCCOCCOCC(=O)NN)cc2)NC(=O)[C@@H](Cc2ccccc2)NC(=O)[C@H](CC(=O)O)NC(=O)CNC1=O | 0.0038 | 0.00065 | 11.8 | – | – | > 1000 | – | > 1000 | – |
| N=C(N)NCCC[C@@H]1NC(=O)[C@H](CCCC(=O)O)NC(=O)[C@@H](Cc2ccccc2)NC(=O)[C@H](CC(=O)O)NC(=O)CNC1=O | – | – | – | – | – | > 1000 | > 1000 | > 1000 | Activity (Integrin alpha-V/beta-5 [6]): Dose-dependent effect; Activity (Integrin alpha-V/beta-3 [7]): Dose-dependent effect; Activity (Integrin alpha-V/beta-5 [8]): Dose-dependent effect; Activity (Integrin alpha-V [9]): Dose-dependent effect |
| CC[C@@]1(O)C(=O)OCc2c1cc1n(c2=O)Cc2c-1nc1ccccc1c2/C=N/OCCNC(=O)COCCOCCOCC(=O)NCc1ccc(C[C@@H]2NC(=O)[C@@H](Cc3ccccc3)NC(=O)[C@H](CC(=O)O)NC(=O)CNC(=O)[C@H](CCCN=C(N)N)NC2=O)cc1 | 0.0125 | 0.0065 | 1.8 | 3.1 | 3.1 | 27 | 0.74 | 0.18 | Drug uptake (A498 [12]): Active; inhibition in vivo at 48 mg/kg (A2780 [17]): 43%; inhibition in vivo at 48 mg/kg (A2780 [18]): 37%; Activity (Mus musculus [19]): 2.5%; Activity (Mus musculus [20]): 2.5% |
| CC[C@@]1(O)C(=O)OCc2c1cc1n(c2=O)Cc2c-1nc1ccccc1c2CCC=O | – | – | – | – | – | 0.12 | – | 0.015 | – |
| CC[C@@]1(O)C(=O)OCc2c1cc1n(c2=O)Cc2c-1nc1ccccc1c2/C=N\OCCN | – | – | – | – | – | 0.36 | 0.064 | 0.0049 | IC50 (Integrin alpha-V/beta-3 [1]): Not Active; IC50 (Integrin alpha-V [21]): Not Active; Drug uptake (A498 [22]): Active; inhibition (A2780 [23]): Toxic; inhibition in vivo at 0.42 mg/kg (A2780 [24]): 43%; AUC (Mus musculus [25]): 2 µg/h/mL |
| CC[C@@]1(O)C(=O)OCc2c1cc1n(c2=O)Cc2c-1nc1ccccc1c2/C=N/NC(=O)COCCOCCOCC(=O)NCc1ccc(C[C@@H]2NC(=O)[C@@H](Cc3ccccc3)NC(=O)[C@H](CC(=O)O)NC(=O)CNC(=O)[C@H](CCCNC(=N)N)NC2=O)cc1 | 0.0117 | 0.0599 | 6.7 | – | – | 0.22 | – | 0.09 | half-life at 100 µM [15]: 6 h; half-life at 100 µM [16]: 25 h |
